The test system of test [1] is LNCaP. Nature of the test: Induction of cholesterol metabolism deregulation in human LNCAP cells assessed as reduction in NBD-cholesterol uptake at 20 uM after 48 hrs by DAPI/Alexa fluor 633 phalloidin staining based high-content imaging analysis. The format is functional, cell-based. In short, it runs like this: (§1)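 LNCaP seeded 72 h on poly-L-ornithine-coated plates and treated 48 h in three replicate wells: DMSO vehicle, compounds at 30 μM, TOFA 10 μM or orlistat 20 μM. Then 3 h at 37 °C in serum-free RPMI with 0.2% BSA and 15 μM NBD-cholesterol. PFA-fixed, glycine-quenched, stained with DAPI and phalloidin. Imaged at 10× to 1000 cells/well; per-cell NBD mean fluorescence, about 3000 cells/treatment, mean ± SD.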

The subject of test [2] is LNCaP. Nature of the test: Cytotoxicity against human LNCAP cells assessed as reduction in cell viability at 10 uM after 72 hrs by alamar blue assay relative to control. Format: functional. An outline of the steps: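 LNCaP cells (ATCC) in phenol-red-free RPMI-1640 with 5% FBS, 37 °C, 5% CO2, seeded 4000/well for 24 h, then exposed 72 h. Stocks in DMSO, final DMSO 0.3%; DMSO as negative and vinblastine 50 nM as positive control. Viability read by alamarBlue metabolic reduction. Triplicate points, at least three independent experiments.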
(Alamar Blue is a resazurin reagent that responds to reducing activity.)

Test [3] relates to LNCaP. Nature of the test: Induction of cholesterol metabolism deregulation in human LNCAP cells assessed as effect on fatty acid uptake at 30 uM after 48 hrs by DAPI/Alexa fluor 633 phalloidin staining based high-content imaging analysis. Format: functional, cell-based.
For test [4], the system named is LNCaP. Description: Induction of cholesterol metabolism deregulation in human LNCAP cells assessed as reduction in NBD-cholesterol uptake at 30 uM after 48 hrs by DAPI/Alexa fluor 633 phalloidin staining based high-content imaging analysis. The format is functional, cell-based. An outline of the steps:
as §1

The subject of test [5] is LNCaP. Description: Induction of cholesterol metabolism deregulation in human LNCAP cells assessed as reduction in free NBD-cholesterol uptake.
The subject of test [6] is LNCaP. Description: Induction of cholesterol metabolism deregulation in human LNCAP cells assessed as effect on cellular lipid content at 30 uM after 48 hrs by DAPI/Alexa fluor 633 phalloidin staining based high-content imaging analysis. Format: functional, cell-based.
The subject of test [7] is LNCaP. Nature of the test: Induction of cholesterol metabolism deregulation in human LNCAP cells assessed as reduction in NBD-cholesterol uptake at 10 uM after 48 hrs by DAPI/Alexa fluor 633 phalloidin staining based high-content imaging analysis. The format is functional, cell-based.

The results in this text go back to ChEMBL document CHEMBL4251669, “Identification of Gibberellic Acid Derivatives That Deregulate Cholesterol Metabolism in Prostate Cancer Cells” (2018).

Activity calls are given as the source filed them. The calls are words filed in the database; no cut-off is given here. Some results are limits rather than exact numbers.

Consider `CCCCCCCCCCC[C@@H](C[C@@H]1OC(=O)[C@H]1CCCCCC)OC(=O)[C@H](CC(C)C)NC=O`, for which the result in the test on LNCaP [1] was Active.

As for `C=C1C[C@]23C[C@@]1(O)CC[C@H]2[C@@]12C=C[C@H](O)[C@](C)(C(=O)O1)[C@H]2[C@@H]3C(=O)NCc1ccccc1`, the Activity in the test with LNCaP [2] is on record as less than 30%.

On to `C=C1C[C@]23C[C@@]1(O)CC[C@H]2[C@@]12C=C[C@H](O)[C@](C)(C(=O)O1)[C@H]2[C@@H]3C(=O)NCc1ccc(OC)cc1`, for which, in the test on LNCaP [2], the Activity is less than 30%.

For the molecule `C=C1C[C@]23C[C@@]1(O)CC[C@H]2[C@@]12C=C[C@H](O)[C@](C)(C(=O)O1)[C@H]2[C@@H]3C(=O)NCc1ccc(F)cc1`, the Activity in the test with LNCaP [2] was less than 30%.

As to `C=C1C[C@]23C[C@@]1(O)CC[C@H]2[C@@]12C=C[C@H](O)[C@](C)(C(=O)O1)[C@H]2[C@@H]3C(=O)NCCc1ccc(Br)cc1`, the outcome with LNCaP [3] and in the test with LNCaP [6] was inactive. Moreover, the outcome with LNCaP [4] and in the test on LNCaP [5] was Active. For the same molecule, in the test with LNCaP [2], the Activity is given as less than 30%.

Regarding `C=C1C[C@]23C[C@@]1(O)CC[C@H]2[C@@]12C=C[C@H](O)[C@](C)(C(=O)O1)[C@H]2[C@@H]3C(=O)NCCc1ccccc1`, the Activity in the test with LNCaP [2] is reported as less than 30%.

As to `CCCCCCCCCCCCCCOc1ccc(C(=O)O)o1`, the outcome in the test on LNCaP [7] was Active.

For the molecule `C=C1C[C@]23C[C@@]1(O)CC[C@H]2[C@@]12C=C[C@H](O)[C@](C)(C(=O)O1)[C@H]2[C@@H]3C(=O)NCCc1ccccn1`, the result in the test with LNCaP [3] and with LNCaP [6] was inactive. The result in the test with LNCaP [4] and in the test with LNCaP [5] was Active. Also, the Activity with LNCaP [2] was less than 30%.

Consider `C=C1C[C@]23C[C@@]1(O)CC[C@H]2[C@@]12C=C[C@H](O)[C@](C)(C(=O)O1)[C@H]2[C@@H]3C(=O)NCc1ccc(Cl)cc1`, for which the outcome in the test on LNCaP [3] and with LNCaP [6] was inactive. Besides, the outcome in the test with LNCaP [4] and in the test with LNCaP [5] was Active. The Activity in the test on LNCaP [2] was less than 30%.

Turning to `C=C1C[C@]23C[C@@]1(O)CC[C@H]2[C@@]12C=C[C@H](O)[C@](C)(C(=O)O1)[C@H]2[C@@H]3C(=O)NCCc1ccc(F)cc1`, the outcome with LNCaP [3] and in the test with LNCaP [6] was inactive. Besides, the result in the test with LNCaP [4] and in the test with LNCaP [5] was Active. Besides, the Activity with LNCaP [2] is listed as less than 30%.

In the case of `C=C1C[C@]23C[C@@]1(O)CC[C@H]2[C@@]12C=C[C@H](O)[C@](C)(C(=O)O1)[C@H]2[C@@H]3C(=O)NCCc1cccs1`, the Activity with LNCaP [2] was less than 30%.

As for `C=C1C[C@]23C[C@@]1(O)CC[C@H]2[C@@]12C=C[C@H](O)[C@](C)(C(=O)O1)[C@H]2[C@@H]3C(=O)NCCc1ccc(Cl)cc1`, in the test on LNCaP [2], the Activity is on record as less than 30%.

Turning to `C=C1C[C@]23C[C@@]1(O)CC[C@H]2[C@@]12C=C[C@H](O)[C@](C)(C(=O)O1)[C@H]2[C@@H]3C(=O)O` [GIBBERELLIN GA3], the result with LNCaP [3] and in the test on LNCaP [6] was inactive. Moreover, in the test with LNCaP [4], the result was Active. The Activity with LNCaP [2] is listed as less than 30%.

Take `C=C1C[C@]23C[C@@]1(O)CC[C@H]2[C@@]12C=C[C@H](O)[C@](C)(C(=O)O1)[C@H]2[C@@H]3C(=O)NCc1ccc(Br)cc1`: the result with LNCaP [3] and in the test with LNCaP [6] was inactive. The result with LNCaP [4] and with LNCaP [5] was Active. In addition, the Activity in the test on LNCaP [2] is less than 30%.

On to `C=C1C[C@]23C[C@@]1(O)CC[C@H]2[C@@]12C=C[C@H](O)[C@](C)(C(=O)O1)[C@H]2[C@@H]3C(=O)NCCc1ccc(OC)cc1`, for which the Activity in the test on LNCaP [2] was less than 30%.
